Laboratory results as given in ChEMBL document CHEMBL4145661, “H2O2/Peroxynitrite-Activated Hydroxamic Acid HDAC Inhibitor Prodrugs Show Antileukemic Activities against AML Cells” (ACS Med Chem Lett, 2018).
Values belong to the compound of their own block, whether it stands above or below them. Calls of active or inactive are those of the source. No cut-off for these calls is given here.

Legend:
PBMC = assay: Cytotoxicity against human PBMC assessed as reduction in cell viability after 72 hrs by MTT assay; type: functional, cell-based
Outline: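 Peripheral blood mononuclear cells from two healthy donors, viability measured by MTT assay.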

MV4-11 [1] = assay: Cytotoxicity against human MV4-11 cells assessed as reduction in cell viability at 0.05 to 0.5 uM cotreated with up to 500 nM of 4-CPA measured after 72 hrs by MTT assay; type: functional, cell-based
MV4-11 [2] = assay: Cytotoxicity against human MV4-11 cells assessed as reduction in cell viability after 72 hrs by MTT assay; settings: MV4-11, 72 h
U-937 [3] = assay: Cytotoxicity against human U937 cells assessed as reduction in cell viability at 0.25 to 2.5 uM after 72 hrs by MTT assay; type: functional, cell-based
MV4-11 [4] = assay: Potentiation of cytarabine-induced cytotoxicity against human MV4-11 cells assessed as reduction in cell viability at 0.5 uM after 72 hrs by MTT assay; type: functional, cell-based
Outline: (§1)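 MV4-11 cells given prodrug (2.5 or 0.5 μM) with cytarabine for 72 h. Viability by MTT; mean ± SD, n = 6.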

[5] = biological target: T1, Histone deacetylase (Homo sapiens) (UniProt Q13547+O15379+Q9UBN7+Q92769+Q9UQL6+Q8WUI4+Q9BY41+Q96DB2+P56524+Q9UKV0+Q969S8); assay: Inhibition of HDAC in human PBMC assessed as increase in acetylation of alpha-tubulin at 5 to 10 uM after 6 hrs by Western blot analysis; type: cell-based
Outline: (§2)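 Peripheral blood mononuclear cells from one healthy donor, treated at 5 and 10 μM and compared against vehicle control. Acetyl-histone H4 and acetyl-α-tubulin assessed by Western blot.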

[6] = biological target: T1, Histone deacetylase (Homo sapiens); assay: Inhibition of HDAC in human MV4-11 cells assessed as increase in acetylation of histone H4 after 6 hrs by Western blot analysis; type: cell-based
Outline: (§3)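 Western blot of MV4-11 cells after 6 h exposure at the indicated concentrations, probing acetyl-histone H4 and acetyl-α-tubulin. Densitometry normalized to GAPDH, fold change relative to SAHA treatment. Blot representative of three experiments.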

MV4-11 [7] = assay: Potentiation of cytarabine-induced cytotoxicity against human MV4-11 cells assessed as increase in cleaved PARP level at 0.5 uM after 24 hrs by Western blot analysis; type: functional, cell-based
Outline: (§4)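 MV4-11 cells exposed 24 h to prodrug (2.5 or 0.5 μM) and/or cytarabine (0.5 μM). Cleaved caspase-3 and cleaved PARP-1 detected by Western blot.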

U-937 [8] = assay: Cytotoxicity against human U937 cells assessed as reduction in cell viability after 72 hrs by MTT assay; settings: U-937, 72 h
MV4-11 [9] = assay: Potentiation of cytarabine-induced cytotoxicity against human MV4-11 cells assessed as increase in cleaved caspase 3 level at 0.5 uM after 24 hrs by Western blot analysis; type: functional, cell-based; outline: as §4
[10] = biological target: T1, Histone deacetylase (Homo sapiens); assay: Inhibition of HDAC in human U937 cells assessed as increase in acetylation of histone H4 after 6 hrs by Western blot analysis; type: cell-based
[11] = biological target: T1, Histone deacetylase (Homo sapiens); assay: Inhibition of HDAC in human MV4-11 cells assessed as increase in acetylation of alpha-tubulin after 6 hrs by Western blot analysis; type: cell-based; outline: as §3
[12] = biological target: T1, Histone deacetylase (Homo sapiens); assay: Inhibition of HDAC in human PBMC assessed as increase in acetylation of histone H4 at 5 to 10 uM after 6 hrs by Western blot analysis; type: cell-based; outline: as §2
[13] = biological target: T1, Histone deacetylase (Homo sapiens); assay: Inhibition of HDAC in human U937 cells assessed as increase in acetylation of alpha-tubulin after 6 hrs by Western blot analysis; type: cell-based
MV4-11 [14] = assay: Cytotoxicity against human MV4-11 cells assessed as reduction in cell viability up to 10 uM after 72 hrs by MTT assay; type: functional, cell-based
[15] = biological target: T1, Histone deacetylase (Homo sapiens); settings: at 1 µM
MV4-11 [16] = assay: Cytotoxicity against human MV4-11 cells assessed as reduction in cell viability at 0.25 to 1 uM cotreated with 4-CPA measured after 72 hrs by MTT assay; type: functional, cell-based
MV4-11 [17] = assay: Cytotoxicity against human MV4-11 cells assessed as reduction in cell viability at 2.5 uM pretreated with catalase for 2 hrs followed by compound addition measured after 72 hrs by MTT assay; type: functional, cell-based
MV4-11 [18] = assay: Potentiation of cytarabine-induced cytotoxicity against human MV4-11 cells assessed as increase in cleaved PARP level at 2.5 uM after 24 hrs by Western blot analysis; type: functional, cell-based; outline: as §4
MV4-11 [19] = assay: Cytotoxicity against human MV4-11 cells assessed as reduction in cell viability at 2.5 uM pretreated with SOD for 2 hrs followed by compound addition measured after 72 hrs by MTT assay; type: functional, cell-based
MV4-11 [20] = assay: Cytotoxicity against human MV4-11 cells assessed as reduction in cell viability at 2.5 uM pretreated with BSO for 2 hrs followed by compound addition measured after 72 hrs by MTT assay; type: functional, cell-based
MV4-11 [21] = assay: Potentiation of cytarabine-induced cytotoxicity against human MV4-11 cells assessed as reduction in cell viability at 2.5 uM after 72 hrs by MTT assay; type: functional, cell-based; outline: as §1
MV4-11 [22] = assay: Cytotoxicity against human MV4-11 cells assessed as reduction in cell viability at 2.5 uM pretreated with GSHEE for 2 hrs followed by compound addition measured after 72 hrs by MTT assay; type: functional, cell-based
[23] = Chemical stability of the compound in PBS at 100 uM at pH 7.4 after 72 hrs at 37 degC in presence of GSH by HPLC method; type: physicochemical; settings: buffer, pH 7.4, 72 h
MV4-11 [24] = assay: Cytotoxicity against human MV4-11 cells assessed as reduction in cell viability at 2.5 uM pretreated with LPS for 2 hrs followed by compound addition measured after 72 hrs by MTT assay; type: functional, cell-based
MV4-11 [25] = assay: Potentiation of cytarabine-induced cytotoxicity against human MV4-11 cells assessed as increase in cleaved caspase 3 level at 2.5 uM after 24 hrs by Western blot analysis; type: functional, cell-based; outline: as §4
MV4-11 [26] = assay: Cytotoxicity against human MV4-11 cells assessed as reduction in cell viability at 2.5 uM pretreated with GSH for 2 hrs followed by compound addition measured after 72 hrs by MTT assay; type: functional, cell-based

SMILES: O=C(CCCCCCC(=O)Nc1ccccc1)NO
- Activity (PBMC): Active
- Activity (MV4-11 [1]): inactive

SMILES: CC(=O)Oc1ccc(CCl)cc1
- IC50 (MV4-11 [2]): 1.13 µM

SMILES: COC(=O)CCCCCCOc1c(OC)cc(/C=C/C(=O)N2CCC=CC2=O)cc1OC
- Activity (U-937 [3]): inactive

- inhibition [5]: inactive
- inhibition [6]: Dose-dependent effect
- inhibition [10]: Dose-dependent effect
- inhibition [11]: Dose-dependent effect
- inhibition [12]: inactive
- inhibition [13]: Dose-dependent effect
SMILES: COc1cc(/C=C/C(=O)N2CCC=CC2=O)cc(OC)c1OCCCCCCC(=O)NOCc1ccc(B(O)O)cc1
- IC50 (MV4-11 [2]): 0.7 µM
- Activity (MV4-11 [4]): Active
- IC50 (PBMC): 7.6 to 10 µM
- Activity (MV4-11 [7]): Active
- IC50 (U-937 [8]): 1.61 µM
- Activity (MV4-11 [9]): Active

SMILES: O=C(CCCCCCC(=O)Nc1ccccc1)NCCc1ccc(B(O)O)cc1
- Activity (MV4-11 [14]): inactive

- inhibition [15]: 32%
SMILES: COc1cc(/C=C/C(=O)N2CCC=CC2=O)cc(OC)c1OCCCCCCC(=O)NO
- Activity (MV4-11 [16]): Active

- inhibition [5]: inactive
- inhibition [6]: Dose-dependent effect
- inhibition [10]: Dose-dependent effect
- inhibition [11]: Dose-dependent effect
- inhibition [12]: inactive
- inhibition [13]: Dose-dependent effect
- Stability [23]: Stable
SMILES: O=C(CCCCCCC(=O)Nc1ccccc1)NOCc1ccc(B(O)O)cc1
- IC50 (MV4-11 [2]): 3.07 µM
- IC50 (PBMC): > 10 µM
- IC50 (U-937 [8]): 6.13 µM
- Activity (MV4-11 [17]): inactive
- Activity (MV4-11 [18]): Active
- Activity (MV4-11 [19]): Active
- Activity (MV4-11 [20]): Active
- Activity (MV4-11 [21]): Active
- Activity (MV4-11 [22]): inactive
- Activity (MV4-11 [24]): Active
- Activity (MV4-11 [25]): Active
- Activity (MV4-11 [26]): inactive
